Assay results published in paper PMC6558985 (Nature chemical biology, 2019).

What was measured:
HeLa-WT cells [1] = assay: Microtubule organization; assay type: cell-based, human; conditions: 10 µM, 4 hours
Xl-katanin = Xl-katanin (Xenopus laevis, UniProt Q9PUL2); assay: Steady-state ATPase activity, NADH-coupled assay, Xl-katanin; assay type: biochemical, X. laevis; conditions: 10 µM, 0.5 mM MgATP, n = 3
Method in brief: (§1)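 Recombinant AAA protein constructs assayed by steady-state ATPase with NADH-coupled read-out at 0.5 mM MgATP, with test compound at 2 µM or 10 µM. Activity is reported as percent of steady-state ATPase activity, average ± s.d., n = 3.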

HeLa-N386C cells [2] = assay: Intercellular bridge analysis; assay type: cell-based, human; conditions: 10 µM, 4.5 hours, average ± s.d., n = 3
Method in brief: (§2)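 Fixed HeLa Flp-In T-Rex lines expressing GFP-tagged spastin M87e4, either wildtype or N386C. Cells were exposed to 0.1% DMSO or 10 µM test compound for 4.5 h, then stained for acetylated tubulin to mark intercellular bridges and imaged by immunofluorescence. Read-out is the percent of cells with a bridge: >2500 cells per condition, average ± s.d., n = 3.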

Hs-FIGL1 = molecular target: T1, Hs-FIGL1 (Homo sapiens, UniProt Q6PIW4); assay: Steady-state ATPase activity, NADH-coupled assay, Hs-FIGL1; assay type: biochemical; conditions: 10 µM, 0.5 mM MgATP, n = 3
T1 sequence (Q6PIW4 288-674): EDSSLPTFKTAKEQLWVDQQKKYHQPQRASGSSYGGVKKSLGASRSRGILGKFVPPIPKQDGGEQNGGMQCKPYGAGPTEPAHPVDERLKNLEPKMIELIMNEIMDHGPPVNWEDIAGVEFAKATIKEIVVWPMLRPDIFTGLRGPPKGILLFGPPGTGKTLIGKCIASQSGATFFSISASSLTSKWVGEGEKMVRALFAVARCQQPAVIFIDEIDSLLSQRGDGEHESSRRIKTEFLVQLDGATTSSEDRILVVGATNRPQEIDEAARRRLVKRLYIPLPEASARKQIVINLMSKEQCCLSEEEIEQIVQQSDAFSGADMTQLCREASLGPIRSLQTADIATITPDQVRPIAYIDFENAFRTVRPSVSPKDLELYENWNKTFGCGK
Method in brief: as §1

Hs-PCH2 = molecular target: T2, Hs-PCH2 (Homo sapiens, UniProt Q15645); assay: Steady-state ATPase activity, NADH-coupled assay, Hs-PCH2; assay type: biochemical; conditions: 10 µM, 0.5 mM MgATP, n = 3
T2 sequence (Q15645 1-432): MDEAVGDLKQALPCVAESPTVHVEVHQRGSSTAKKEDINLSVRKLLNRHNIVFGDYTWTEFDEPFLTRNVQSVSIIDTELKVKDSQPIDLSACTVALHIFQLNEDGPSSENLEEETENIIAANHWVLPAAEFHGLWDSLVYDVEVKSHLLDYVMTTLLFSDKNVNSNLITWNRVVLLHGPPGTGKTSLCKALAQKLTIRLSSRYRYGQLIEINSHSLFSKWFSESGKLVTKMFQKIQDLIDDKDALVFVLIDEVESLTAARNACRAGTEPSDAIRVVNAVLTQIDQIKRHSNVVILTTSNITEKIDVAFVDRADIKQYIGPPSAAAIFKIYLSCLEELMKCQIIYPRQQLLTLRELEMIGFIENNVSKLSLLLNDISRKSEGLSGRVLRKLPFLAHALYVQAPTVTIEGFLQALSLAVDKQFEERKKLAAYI
Method in brief: as §1

Hs-spastin-N386C = assay: Steady-state ATPase activity, NADH-coupled assay, Hs-spastin N386C; assay type: biochemical, human; conditions: 1 mM MgATP
human VPS4B = molecular target: T3, human VPS4B (Homo sapiens, UniProt O75351); assay: Steady-state ATPase activity, NADH-coupled assay, VPS4B; assay type: biochemical; conditions: 1 mM MgATP, n = 3
T3 sequence (O75351 1-444): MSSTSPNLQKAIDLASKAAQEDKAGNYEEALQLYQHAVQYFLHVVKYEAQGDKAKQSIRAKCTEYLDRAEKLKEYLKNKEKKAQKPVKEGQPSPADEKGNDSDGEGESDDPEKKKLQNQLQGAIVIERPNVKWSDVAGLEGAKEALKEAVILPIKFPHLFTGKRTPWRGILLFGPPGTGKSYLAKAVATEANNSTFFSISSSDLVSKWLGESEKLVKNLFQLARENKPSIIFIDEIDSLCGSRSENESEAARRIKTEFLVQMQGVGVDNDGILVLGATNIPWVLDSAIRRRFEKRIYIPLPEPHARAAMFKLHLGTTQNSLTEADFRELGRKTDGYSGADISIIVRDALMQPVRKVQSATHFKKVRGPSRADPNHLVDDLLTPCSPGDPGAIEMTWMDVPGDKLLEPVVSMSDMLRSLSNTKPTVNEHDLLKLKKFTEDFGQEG

HeLa-WT cells [3] = assay: Intercellular bridge analysis; assay type: cell-based, human; conditions: 10 µM, 4.5 hours
Method in brief: as §2

HeLa-WT cells [4] = assay: CellTiter-Glo cell viability assay; assay type: cell-based, human; conditions: 10 µM, 48 h
Mm-VCP = Mm-VCP (Mus musculus, UniProt Q01853, I206V); assay: Steady-state ATPase activity, NADH-coupled assay, Mm-VCP; assay type: biochemical; conditions: 10 µM, 0.5 mM MgATP, n = 3
Method in brief: as §1

HeLa-N386C cells [5] = assay: Live-cell imaging of GFP-spastin puncta in anaphase, HeLa-N386C; assay type: cell-based, human; conditions: 10 µM for 1 hour, 20 min after cleavage furrow ingression

Xl-katanin, sequence (Q9PUL2 whole entry): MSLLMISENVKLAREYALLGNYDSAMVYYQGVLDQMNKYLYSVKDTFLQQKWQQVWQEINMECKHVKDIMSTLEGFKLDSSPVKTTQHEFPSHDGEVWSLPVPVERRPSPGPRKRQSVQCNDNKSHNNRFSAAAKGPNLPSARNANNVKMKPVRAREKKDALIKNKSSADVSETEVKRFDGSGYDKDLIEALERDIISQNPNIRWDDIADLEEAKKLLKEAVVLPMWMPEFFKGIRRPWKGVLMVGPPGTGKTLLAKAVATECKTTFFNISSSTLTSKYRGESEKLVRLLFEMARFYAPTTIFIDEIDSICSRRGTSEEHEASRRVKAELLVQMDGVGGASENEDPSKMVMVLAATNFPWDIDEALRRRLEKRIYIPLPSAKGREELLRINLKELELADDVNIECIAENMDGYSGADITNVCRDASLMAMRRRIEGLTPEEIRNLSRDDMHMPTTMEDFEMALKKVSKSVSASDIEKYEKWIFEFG
Mm-VCP, sequence (Q01853 whole entry I206V): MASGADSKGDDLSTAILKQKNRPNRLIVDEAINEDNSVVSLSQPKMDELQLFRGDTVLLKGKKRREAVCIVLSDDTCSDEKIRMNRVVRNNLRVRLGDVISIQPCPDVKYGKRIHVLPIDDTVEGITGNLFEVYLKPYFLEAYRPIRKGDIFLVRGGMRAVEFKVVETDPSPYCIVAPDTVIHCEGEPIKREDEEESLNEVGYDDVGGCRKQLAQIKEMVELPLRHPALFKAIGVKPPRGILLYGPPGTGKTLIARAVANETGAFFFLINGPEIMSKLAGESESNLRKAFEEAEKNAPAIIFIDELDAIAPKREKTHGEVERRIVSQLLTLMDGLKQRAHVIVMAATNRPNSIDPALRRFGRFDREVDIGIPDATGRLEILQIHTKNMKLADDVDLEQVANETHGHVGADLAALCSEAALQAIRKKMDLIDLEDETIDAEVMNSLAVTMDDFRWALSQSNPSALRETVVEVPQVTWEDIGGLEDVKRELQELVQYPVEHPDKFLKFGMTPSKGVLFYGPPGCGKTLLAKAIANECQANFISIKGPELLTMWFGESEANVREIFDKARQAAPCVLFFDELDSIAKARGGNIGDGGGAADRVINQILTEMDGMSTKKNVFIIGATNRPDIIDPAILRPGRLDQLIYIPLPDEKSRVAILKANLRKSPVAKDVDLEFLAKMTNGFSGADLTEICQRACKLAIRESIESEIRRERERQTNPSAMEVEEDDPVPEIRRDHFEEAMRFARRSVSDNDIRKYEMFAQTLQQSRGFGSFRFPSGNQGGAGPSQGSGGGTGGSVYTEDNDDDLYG

SMILES: CC(C)[C@@H]1CN(c2nc(Nc3cc(C(C)(C)C)[nH]n3)c3cc[nH]c3n2)CCN1 [spastazoline, (R)-N-(5-(tert-butyl)-1H-pyrazol-3-yl)-2-(3-isopropylpiperazin-1-yl)-7H-pyrrolo[2,3-d]pyrimidin-4-amine]
- organization of microtubules (HeLa-WT cells [1]): did not result in overt changes in the organization of microtubules
- inhibition of Xl-katanin ATPase activity (Xl-katanin): did not appreciably inhibit
- percent of cells with an intercellular bridge, HeLa-N386C (HeLa-N386C cells [2]): 13.6 ± 1.4%
- inhibition of Hs-FIGL1 ATPase activity (Hs-FIGL1): did not appreciably inhibit
- inhibition of Hs-PCH2 ATPase activity (Hs-PCH2): did not appreciably inhibit
- potency on Hs-spastin-N386C relative to wildtype (less potent) (Hs-spastin-N386C): > 100 fold
- inhibition of ATPase activity of recombinant human VPS4 (human VPS4B): did not inhibit ATPase activity
- increase in number of cells with intercellular bridges compared to DMSO control, HeLa-WT (HeLa-WT cells [3]): ~ 2 fold
- percent of cells with an intercellular bridge, HeLa-WT (HeLa-WT cells [3]; average ± s.d., n = 3): 25.2 ± 1.4%
- viability of HeLa cells (HeLa-WT cells [4]): did not impact the viability
- inhibition of Mm-VCP ATPase activity (Mm-VCP): did not appreciably inhibit
- increase in GFP-spastin dots in HeLa-N386C with respect to wildtype (HeLa-N386C cells [5]): 1.6 fold
- number of GFP-spastin dots, HeLa-N386C (HeLa-N386C cells [5]; average ± s.e.m.): 8 ± 3
